# ChEMBL document CHEMBL1148762, “Lysosome and HER3 (ErbB3) selective anticancer agent kahalalide F: semisynthetic modifications and antifungal lead-exploration studies” (J Med Chem, 2007)
# Active and inactive are the calls of the source. No cut-off for these calls is given here.
# Legend:
# Fusarium solani [1] = assay: Fungicidal activity against Fusarium solani at 30 uM after 72 hrs by microtiter assay; assay type: functional, organism-based
# Summary of the method: (§1)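 After 72 h of microtiter broth exposure at 30 µM, 20 µL from each well was plated onto compound-free potato dextrose agar and incubated 3 days at 28 °C. No regrowth was scored fungicidal; regrowth was scored fungistatic.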
# Fusarium oxysporum [2] = assay: Fungicidal activity against Fusarium oxysporum at 30 uM after 72 hrs by microtiter plate assay; assay type: functional, organism-based; summary of the method: as §1
# Fusarium proliferatum [3] = assay: Fungistatic activity against Fusarium proliferatum at 30 uM after 72 hrs by microtiter plate assay; assay type: functional, organism-based
# Summary of the method: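 Conidia come from 7-day potato dextrose agar cultures, filtered and set photometrically (625 nm) to 3 × 10^5 conidia/mL. They are exposed to compound at 30 µM in 96-well microdilution broth at 24 ± 1 °C under a 12 h photoperiod. After 72 h, 20 µL per well is subcultured on drug-free potato dextrose agar at 28 °C for 3 days. No regrowth is scored fungicidal; regrowth is scored fungistatic.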
# Fusarium solani [4] = assay: Antimicrobial activity against Fusarium solani at 3 uM after 48 hrs by microtiter assay; assay type: functional
# Summary of the method: (§2)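 96-well microdilution broth assay with conidia (3 × 10^5 conidia/mL, harvested from 7-day PDA cultures and filtered) against F. oxysporum, F. proliferatum and F. solani at 0.3, 3 and 30 µM. Plates were held at 24 ± 1 °C under a 12 h photoperiod. Growth was read at 620 nm at 24, 48 and 72 h and reported as percent inhibition from mean absorbance with standard error.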
# Fusarium oxysporum [5] = assay: Antimicrobial activity against Fusarium oxysporum at 0.3 uM after 72 hrs by microtiter assay; assay type: functional; summary of the method: as §2
# SK-OV-3 = assay: Cytotoxicity against human SK-OV3 cells; assay type: functional
# Summary of the method: (§3)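 NCI Developmental Therapeutics Program cell panel. GI50 is the concentration that reduces growth of treated cells to half that of untreated controls. TGI is the concentration that completely halts growth.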
# SNB-75 = assay: Cytotoxicity against human SNB75 cells; assay type: functional; summary of the method: as §3
# UACC-257 = assay: Cytotoxicity against human UACC257 cells; assay type: functional; summary of the method: as §3
# T47D = assay: Cytotoxicity against human T47D cells; assay type: functional; summary of the method: as §3
# Fusarium proliferatum [6] = assay: Antimicrobial activity against Fusarium proliferatum at 3 uM after 72 hrs by microtiter assay; assay type: functional; summary of the method: as §2
# Fusarium oxysporum [7] = assay: Antimicrobial activity against Fusarium oxysporum at 30 uM after 48 hrs by microtiter assay; assay type: functional; summary of the method: as §2
# Fusarium oxysporum [8] = assay: Antimicrobial activity against Fusarium oxysporum at 3 uM after 48 hrs by microtiter assay; assay type: functional; summary of the method: as §2
# PC-3 = assay: Cytotoxicity against human PC3 cells; assay type: functional; summary of the method: as §3
# RPMI-8226 = assay: Cytotoxicity against human RPMI8226 cells; assay type: functional; summary of the method: as §3
# Fusarium proliferatum [9] = assay: Antimicrobial activity against Fusarium proliferatum at 30 uM after 72 hrs by microtiter assay; assay type: functional; summary of the method: as §2
# COLO 205 = assay: Cytotoxicity against human COLO205 cells; assay type: functional; summary of the method: as §3
# NCI-H322M = assay: Cytotoxicity against human NCI-H322M cells; assay type: functional; summary of the method: as §3
# Fusarium solani [10] = assay: Antimicrobial activity against Fusarium solani at 30 uM after 48 hrs by microtiter assay; assay type: functional; summary of the method: as §2
# Fusarium oxysporum [11] = assay: Antimicrobial activity against Fusarium oxysporum at 0.3 uM after 48 hrs by microtiter assay; assay type: functional; summary of the method: as §2
# KM12 = assay: Cytotoxicity against human KM12 cells; assay type: functional; summary of the method: as §3
# Fusarium solani [12] = assay: Antimicrobial activity against Fusarium solani at 0.3 uM after 48 hrs by microtiter assay; assay type: functional; summary of the method: as §2
# Fusarium oxysporum [13] = assay: Antimicrobial activity against Fusarium oxysporum at 30 uM after 72 hrs by microtiter assay; assay type: functional; summary of the method: as §2
# Fusarium solani [14] = assay: Antimicrobial activity against Fusarium solani at 0.3 uM after 72 hrs by microtiter assay; assay type: functional; summary of the method: as §2
# Fusarium solani [15] = assay: Antimicrobial activity against Fusarium solani at 30 uM after 72 hrs by microtiter assay; assay type: functional; summary of the method: as §2
# DU-145 = assay: Cytotoxicity against human DU145 cells; assay type: functional; summary of the method: as §3
# Fusarium proliferatum [16] = assay: Antimicrobial activity against Fusarium proliferatum at 0.3 uM after 48 hrs by microtiter assay; assay type: functional; summary of the method: as §2
# Fusarium solani [17] = assay: Antimicrobial activity against Fusarium solani at 3 uM after 72 hrs by microtiter assay; assay type: functional; summary of the method: as §2
# Fusarium proliferatum [18] = assay: Antimicrobial activity against Fusarium proliferatum at 30 uM after 48 hrs by microtiter assay; assay type: functional; summary of the method: as §2
# A549 = assay: Cytotoxicity against human A549 cells; assay type: functional; summary of the method: as §3
# Fusarium oxysporum [19] = assay: Antimicrobial activity against Fusarium oxysporum at 3 uM after 72 hrs by microtiter assay; assay type: functional; summary of the method: as §2
# [20] = tested on: Mycobacterium tuberculosis; assay: Antibacterial activity against Mycobacterium tuberculosis H37Rv at 16 ug/mL by micro plate alamar blue assay; assay type: functional
# Summary of the method: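 M. tuberculosis H37Rv ATCC 27294 grown in BACTEC 12B medium; microplate Alamar blue assay (MABA). Primary screen at a single concentration of 16 µg/mL, read as percent inhibition.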
# HT-29 = assay: Cytotoxicity against human HT29 cells; assay type: functional; summary of the method: as §3
# Fusarium proliferatum [21] = assay: Antimicrobial activity against Fusarium proliferatum at 0.3 uM after 72 hrs by microtiter assay; assay type: functional; summary of the method: as §2
# HCT-15 = assay: Cytotoxicity against human HCT15 cells; assay type: functional; summary of the method: as §3
# HCC 2998 = assay: Cytotoxicity against human HCC2998 cells; assay type: functional; summary of the method: as §3
# ACHN = assay: Cytotoxicity against human ACHN cells; assay type: functional; summary of the method: as §3
# Fusarium proliferatum [22] = assay: Antimicrobial activity against Fusarium proliferatum at 3 uM after 48 hrs by microtiter assay; assay type: functional; summary of the method: as §2
# Hs-578T = assay: Cytotoxicity against human HS578T cells; assay type: functional; summary of the method: as §3
compound,measurement,setting,value
C/C=C1\NC(=O)[C@H](Cc2ccccc2)NC(=O)[C@@H](C(C)C)NC(=O)[C@@H]([C@@H](C)CC)NC(=O)[C@H](NC(=O)[C@H](NC(=O)[C@H](CCCN)NC(=O)[C@H]2CCCN2C(=O)[C@@H](NC(=O)[C@H](NC(=O)[C@H](NC(=O)[C@@H](NC(=O)CCCC(C)C)C(C)C)C(C)=O)C(C)C)C(C)C)[C@@H](C)CC)[C@@H](C)OC(=O)[C@H](C(C)C)NC1=O,Activity,Fusarium solani [1],Active
same,Activity,Fusarium oxysporum [2],Active
same,Activity,Fusarium proliferatum [3],Active
C/C=C1\NC(=O)[C@H](Cc2ccccc2)NC(=O)[C@@H](C(C)C)NC(=O)[C@@H]([C@@H](C)CC)NC(=O)[C@H](NC(=O)[C@H](NC(=O)[C@H](CCCNC(=O)c2cc3ccc(N(CC)CC)cc3oc2=O)NC(=O)[C@H]2CCCN2C(=O)[C@H](NC(=O)[C@@H](NC(=O)[C@@H](NC(=O)[C@H](NC(=O)CCCC(C)C)C(C)C)[C@@H](C)O)C(C)C)C(C)C)[C@@H](C)CC)[C@@H](C)OC(=O)[C@H](C(C)C)NC1=O,inhibition at 3 µM,Fusarium solani [4],0%
same,inhibition at 0.3 µM,Fusarium oxysporum [5],0%
same,GI50,SK-OV-3,2.55 µM
same,TGI,SK-OV-3,20.2 µM
same,GI50,SNB-75,2.11 µM
same,TGI,SNB-75,6.87 µM
same,GI50,UACC-257,> 100 µM
same,TGI,UACC-257,> 100 µM
same,GI50,T47D,0.518 µM
same,TGI,T47D,2.83 µM
same,inhibition at 3 µM,Fusarium proliferatum [6],0%
same,inhibition at 30 µM,Fusarium oxysporum [7],0%
same,inhibition at 3 µM,Fusarium oxysporum [8],0%
same,GI50,PC-3,3.7 µM
same,TGI,PC-3,21.8 µM
same,GI50,RPMI-8226,40.1 µM
same,TGI,RPMI-8226,> 100 µM
same,inhibition at 30 µM,Fusarium proliferatum [9],0%
same,GI50,COLO 205,4.52 µM
same,TGI,COLO 205,> 100 µM
same,GI50,NCI-H322M,0.165 µM
same,TGI,NCI-H322M,0.49 µM
same,inhibition at 30 µM,Fusarium solani [10],0%
same,inhibition at 0.3 µM,Fusarium oxysporum [11],0%
same,GI50,KM12,0.413 µM
same,TGI,KM12,3.07 µM
same,inhibition at 0.3 µM,Fusarium solani [12],0%
same,inhibition at 30 µM,Fusarium oxysporum [13],0%
same,inhibition at 0.3 µM,Fusarium solani [14],0%
same,inhibition at 30 µM,Fusarium solani [15],0%
same,GI50,DU-145,0.33 µM
same,TGI,DU-145,1.83 µM
same,inhibition at 0.3 µM,Fusarium proliferatum [16],0%
same,inhibition at 3 µM,Fusarium solani [17],0%
same,inhibition at 30 µM,Fusarium proliferatum [18],0%
same,GI50,A549,13.7 µM
same,TGI,A549,> 100 µM
same,inhibition at 3 µM,Fusarium oxysporum [19],0%
same,inhibition at 16 µg/mL,[20],46%
same,GI50,HT-29,2.39 µM
same,TGI,HT-29,> 100 µM
same,inhibition at 0.3 µM,Fusarium proliferatum [21],0%
same,GI50,HCT-15,0.964 µM
same,TGI,HCT-15,17.7 µM
same,GI50,HCC 2998,2.27 µM
same,TGI,HCC 2998,11.4 µM
same,GI50,ACHN,26.4 µM
same,TGI,ACHN,69.8 µM
same,inhibition at 3 µM,Fusarium proliferatum [22],0%
same,GI50,Hs-578T,3.03 µM
same,TGI,Hs-578T,> 100 µM
